Laboratory results taken from ChEMBL document CHEMBL1772967 (J Med Chem, 2011).
Values belong to the molecule of their own block, whether it stands above or below them. The source made the active and inactive calls. The calls are words filed in the database; no cut-off is given here.

How the values were obtained:
[1] = target: T1, Albumin (Homo sapiens, UniProt P02768); test: Binding affinity to human serum albumin at 500 uM at 37 degC by surface plasmon resonance assay; format: ADME; settings: isolated protein
[2] = target: T2, Albumin (Rattus norvegicus, UniProt P02770); test: Binding affinity to rat serum albumin at 500 uM at 37 degC by surface plasmon resonance assay; format: ADME; settings: isolated protein
[3] = Binding affinity to low-affinity site of human alpha-1-acid glycoprotein at 20 degC by surface plasmon resonance assay; format: ADME
Method in brief: (§1)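 Cross-serial dilutions, top 250 μM. Reference-subtracted, solvent-corrected, double-referenced responses at the end of association plotted against concentration and fitted to single- or two-site equilibrium models.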

[4] = Binding affinity to high-affinity binding site of rat alpha-1-acid glycoprotein at 20 degC by surface plasmon resonance assay; format: ADME; method in brief: as §1
[5] = Binding affinity to low-affinity binding site of rat alpha-1-acid glycoprotein at 20 degC by surface plasmon resonance assay; format: ADME; method in brief: as §1
[6] = target: T1, Albumin; test: Binding affinity to human serum albumin at 500 uM at 20 degC by surface plasmon resonance assay; format: ADME; settings: isolated protein
[7] = target: T2, Albumin; test: Binding affinity to rat serum albumin at 500 uM at 20 degC by surface plasmon resonance assay; format: ADME; settings: isolated protein
[8] = Binding affinity to human alpha-1-acid glycoprotein at 25 degC; format: ADME
[9] = Binding affinity to human alpha-1-acid glycoprotein at 20 degC by isothermal titration calorimetry analysis; format: ADME
Method in brief: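 ITC at 20 °C. Human (300 μM) or rat (100 μM) AAG dialysed overnight at 4 °C into 50 mM HEPES pH 7.2, 150 mM NaCl, 0.005% Tween-20, 5% DMSO. Heats corrected with buffer controls and fitted to a one-site model.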

[10] = Binding affinity to high-affinity site of human alpha-1-acid glycoprotein at 20 degC by surface plasmon resonance assay; format: ADME; method in brief: as §1
[11] = Binding affinity to 10 uM of human alpha-1-acid glycoprotein in at 5 uM after 6 hrs by equilibrium dialysis method; format: ADME; settings: isolated protein
Method in brief: (§2)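 [14C]-labelled plus unlabelled drug added to human AAG at 0.5, 1 or 5 mg/mL to give 5, 25 or 75 μM drug. Dialysed against 0.133 M isotonic phosphate buffer, 6 h, 37 °C, 5% CO2. Scintillation counting of both sides gives % free (buffer/protein side ×100) and % bound. High-affinity KD from a two-site fit of bound vs free, Bmax1 fixed at the AAG concentration.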

[12] = Binding affinity human alpha-1-acid glycoprotein in after 6 hrs by equilibrium dialysis method; format: ADME; method in brief: as §2
[13] = target: Sonic hedgehog protein (Homo sapiens) (UniProt Q15465); test: Inhibition of human SHH pathway in mouse S12 cells assessed as GLI-mediated transcriptional activity after 48 hrs by luciferase reporter gene assay in presence of 1 mg/mL human alpha-1-acid glycoprotein; format: cell-based
Method in brief: (§3)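 Mouse C3H10T1/2-derived S12 cells carrying a stably integrated GLI-luciferase reporter. Grown in high-glucose DMEM with 10% FBS, replated, then switched to 0.5% FBS to induce cilia. Shh, human AAG (0, 0.5, 1 or 5 mg/mL) and compound added. Luciferase (Dual-Glo) read after 48 h. Mean of four experiments ±SD.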

[14] = target: Sonic hedgehog protein (Homo sapiens) (UniProt Q15465); test: Inhibition of human SHH pathway in mouse S12 cells assessed as GLI-mediated transcriptional activity at 3 uM after 48 hrs by luciferase reporter gene assay in presence of 5 mg/mL human alpha-1-acid glycoprotein; format: cell-based; method in brief: as §3
[15] = Binding affinity to human alpha-1-acid glycoprotein at 37 degC by surface plasmon resonance assay; format: ADME; method in brief: as §1
[16] = Binding affinity to rat alpha-1-acid glycoprotein at 250 uM at 37 degC by surface plasmon resonance assay; format: ADME; method in brief: as §1
[17] = target: T2, Albumin; test: Binding affinity to rat serum albumin at 37 degC by surface plasmon resonance assay
[18] = target: T2, Albumin; test: Binding affinity to high-affinity binding site of rat serum albumin at 20 degC by surface plasmon resonance assay
[19] = target: T2, Albumin; test: Binding affinity to low-affinity binding site of rat serum albumin at 20 degC by surface plasmon resonance assay
[20] = Binding affinity to […] uM of human alpha-1-acid glycoprotein in at 5 uM after 6 hrs by equilibrium dialysis method; format: ADME; settings: isolated protein
[21] = Binding affinity to 100 uM of human alpha-1-acid glycoprotein in at 5 uM after 6 hrs by equilibrium dialysis method; format: ADME; settings: isolated protein; method in brief: as §2
[22] = Binding affinity to 10 uM of human alpha-1-acid glycoprotein in at 25 uM after 6 hrs by equilibrium dialysis method; format: ADME; settings: isolated protein; method in brief: as §2
[23] = Binding affinity to […] uM of human alpha-1-acid glycoprotein in at 25 uM after 6 hrs by equilibrium dialysis method; format: ADME; settings: isolated protein
[24] = Binding affinity to 100 uM of human alpha-1-acid glycoprotein in at 25 uM after 6 hrs by equilibrium dialysis method; format: ADME; settings: isolated protein; method in brief: as §2
[25] = Binding affinity to 10 uM of human alpha-1-acid glycoprotein in at 75 uM after 6 hrs by equilibrium dialysis method; format: ADME; settings: isolated protein; method in brief: as §2
[26] = Binding affinity to […] uM of human alpha-1-acid glycoprotein in at 75 uM after 6 hrs by equilibrium dialysis method; format: ADME; settings: isolated protein
[27] = Binding affinity to 100 uM of human alpha-1-acid glycoprotein in at 75 uM after 6 hrs by equilibrium dialysis method; format: ADME; settings: isolated protein; method in brief: as §2
[28] = Binding affinity to human alpha-1-acid glycoprotein at 500 uM at 37 degC by surface plasmon resonance assay; format: ADME
Method in brief: (§4)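 Compounds were diluted from 10 mM DMSO stocks into 50 mM Hepes pH 7.2, 150 mM NaCl, 0.005% Tween-20, 5% DMSO, in cross-serial dilutions. Responses at the end of association were double-referenced, solvent-corrected and fit to single- or two-site equilibrium models for KD.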

[29] = Binding affinity to rat alpha-1-acid glycoprotein at 500 uM at 37 degC by surface plasmon resonance assay; format: ADME; method in brief: as §4
[30] = Binding affinity to human alpha-1-acid glycoprotein at 500 uM at 20 degC by surface plasmon resonance assay; format: ADME; method in brief: as §4
[31] = Binding affinity to rat alpha-1-acid glycoprotein at 500 uM at 20 degC by surface plasmon resonance assay; format: ADME; method in brief: as §4

T2 sequence (P02770 whole entry): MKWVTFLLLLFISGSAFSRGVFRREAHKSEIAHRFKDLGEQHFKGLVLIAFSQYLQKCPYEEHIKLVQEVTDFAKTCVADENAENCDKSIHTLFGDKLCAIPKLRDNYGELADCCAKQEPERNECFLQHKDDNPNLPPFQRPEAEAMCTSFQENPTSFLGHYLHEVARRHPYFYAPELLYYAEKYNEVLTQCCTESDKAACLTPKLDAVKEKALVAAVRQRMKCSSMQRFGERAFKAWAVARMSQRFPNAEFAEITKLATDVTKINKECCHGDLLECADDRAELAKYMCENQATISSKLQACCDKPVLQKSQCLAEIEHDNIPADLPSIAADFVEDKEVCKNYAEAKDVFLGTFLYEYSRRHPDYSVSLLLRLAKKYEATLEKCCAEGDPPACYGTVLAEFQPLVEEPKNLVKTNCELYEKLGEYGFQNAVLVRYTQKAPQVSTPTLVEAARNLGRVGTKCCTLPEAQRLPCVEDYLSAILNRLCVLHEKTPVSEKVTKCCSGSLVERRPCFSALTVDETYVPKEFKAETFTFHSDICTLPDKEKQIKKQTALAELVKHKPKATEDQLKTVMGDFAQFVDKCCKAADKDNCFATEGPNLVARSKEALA
T1 sequence (P02768 whole entry): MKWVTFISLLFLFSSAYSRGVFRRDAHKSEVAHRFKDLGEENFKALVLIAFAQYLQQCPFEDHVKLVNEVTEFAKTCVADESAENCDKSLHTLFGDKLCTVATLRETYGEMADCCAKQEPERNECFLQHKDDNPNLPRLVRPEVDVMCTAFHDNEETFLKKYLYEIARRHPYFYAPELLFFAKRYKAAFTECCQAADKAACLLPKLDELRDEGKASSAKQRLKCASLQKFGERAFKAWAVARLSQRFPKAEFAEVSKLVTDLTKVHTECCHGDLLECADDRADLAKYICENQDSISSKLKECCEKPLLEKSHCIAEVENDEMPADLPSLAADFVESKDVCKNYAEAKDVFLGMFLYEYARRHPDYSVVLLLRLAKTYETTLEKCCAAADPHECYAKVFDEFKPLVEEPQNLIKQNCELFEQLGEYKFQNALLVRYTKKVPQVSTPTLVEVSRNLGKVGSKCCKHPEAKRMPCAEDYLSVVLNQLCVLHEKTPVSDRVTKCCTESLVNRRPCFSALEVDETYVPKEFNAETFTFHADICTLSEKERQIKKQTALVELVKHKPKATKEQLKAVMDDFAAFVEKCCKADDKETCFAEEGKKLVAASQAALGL
Sonic hedgehog protein (Homo sapiens), sequence (Q15465 24-197 limits assumed): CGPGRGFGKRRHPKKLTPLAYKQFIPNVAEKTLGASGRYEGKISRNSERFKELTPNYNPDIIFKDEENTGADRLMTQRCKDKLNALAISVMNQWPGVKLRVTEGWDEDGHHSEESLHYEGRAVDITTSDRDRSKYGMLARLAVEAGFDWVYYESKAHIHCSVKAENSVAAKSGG

Activity [1]: Not Active
Activity [2]: Not Active
Kd [3]: 219 µM
Kd [4]: 71 µM
Kd [5]: 1700 µM
Activity [6]: Not Active
Activity [7]: Not Active
Kd [8]: 8.3 µM
Kd [9]: 7 µM
Kd [10]: 15.3 µM
SMILES: C=CC1=C(C)/C(=C/C2=NC(=C\c3[nH]c(/C=C4\NC(=O)C(C)=C4C=C)c(C)c3CCC(=O)O)/C(CCC(=O)O)=C2C)NC1=O [BILIVERDIN]

SMILES: CS(=O)(=O)c1ccc(C(=O)Nc2ccc(Cl)c(-c3ccccn3)c2)c(Cl)c1 [VISMODEGIB]
Activity [11]: 96.5%
Kd [12]: 1.5 µM
inhibition [13]: Active
inhibition [14]: inactive
Kd [15]: 13 µM
Activity [16]: Not Active
Kd [17]: 140 µM
Kd [3]: 139 µM
Kd [18]: 171 µM
Kd [19]: 5.8 µM
Kd [9]: 1.1 µM
Kd [10]: 3.7 µM
Activity [20]: 98.3%
Activity [21]: 98.8%
Activity [22]: 70.4%
Activity [23]: 88.9%
Activity [24]: 98.7%
Activity [25]: 41.1%
Activity [26]: 60%
Activity [27]: 98.3%

SMILES: CC(=O)CC(c1ccccc1)c1c(O)c2ccccc2oc1=O (centres undefined) [WARFARIN]
Activity [28]: Not Active
Activity [29]: Not Active
Activity [30]: Not Active
Activity [31]: Not Active
